Measured values published in ChEMBL document CHEMBL3352649, “2,2'-Dihydroxybenzophenones and their carbonyl N-analogues as inhibitor scaffolds for MDR-involved human glutathione transferase isoenzyme A1-1” (Bioorg Med Chem, 2014).

How the values were obtained:
[1] = target: T1, Glutathione S-transferase A1 (Homo sapiens) (UniProt P08263); assay: Inhibition of human GSTA1 activity assessed as conjugation between CDNB and GSH at 25 uM
T1 sequence (whole entry): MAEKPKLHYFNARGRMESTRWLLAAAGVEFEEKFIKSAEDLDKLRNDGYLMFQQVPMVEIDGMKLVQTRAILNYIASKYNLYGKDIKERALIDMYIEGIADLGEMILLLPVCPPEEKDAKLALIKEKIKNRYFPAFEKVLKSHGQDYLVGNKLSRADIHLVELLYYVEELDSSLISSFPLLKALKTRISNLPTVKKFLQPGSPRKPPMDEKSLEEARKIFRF
How it was run: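 1 mL of 100 mM potassium phosphate pH 6.5, 0.75 µmol GSH, 25 nmol compound (from 5 mM DMSO stock), enzyme; 1 min at 25 °C, then 0.3 µmol CDNB. Read at 340 nm. Remaining activity is relative to a 5 µL DMSO replacement, mean of three assays.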

[2] = target: T2, Glutathione S-transferase A1 (Homo sapiens, UniProt P08263); assay: Inhibition of human GSTA1 activity assessed as conjugation between CDNB and GSH
T2 sequence (P08263 whole entry): T1 sequence (whole entry)

[3] = target: T2, Glutathione S-transferase A1; assay: Mixed-type inhibition of human GSTA1 activity by double reciprocal Lineweaver-Burk graph

inhibition [1]	IC50 [2]	Ki [3]	SMILES
0%			O=C(c1ccccc1O)c1ccccc1O
87.7%	240 nM	360 nM	O=C(c1ccccc1O)c1cc(Br)ccc1O
